Measurements as given in ChEMBL document CHEMBL3853270, “Influence of Birch Bark Triterpenes on Keratinocytes and Fibroblasts from Diabetic and Nondiabetic Donors” (2016).
Calls of active or inactive are those of the source. No cut-off for these calls is given here.

Columns and labels:
Keratinocyte [1] = experiment: Effect on pro-inflammatory related gene expression in non-diabetic adult human primary keratinocytes assessed as TNF mRNA levels at 9.81 uM after 6 hrs by qPCR analysis; format: functional
Fibroblast [2] = experiment: Effect on transcription factor related gene expression in non-diabetic young human primary fibroblasts assessed as JUN mRNA levels at 9.81 uM after 6 hrs by qPCR analysis; format: functional
Fibroblast [3] = experiment: Effect on pro-inflammatory related gene expression in non-diabetic young human primary fibroblasts assessed as PTGS2 mRNA levels at 1.96 uM after 6 hrs by qPCR analysis; format: functional
Keratinocyte [4] = experiment: Effect on growth factor related gene expression in diabetic adult human primary keratinocytes assessed as VEGFA mRNA levels at 1.96 uM after 6 hrs by qPCR analysis; format: functional
Summary of the method: (§1)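 Primary human keratinocytes (nondiabetic young or adult, diabetic adult donors) were exposed to compound for 6 h, with 0.1% DMSO as solvent control. Total RNA came from 400 000 cells per sample and was assayed on a Fluidigm Biomark high-throughput qPCR chip. Results are fold change vs solvent control, from 2−4 independent experiments on two donors per group, with SD. Groups were compared by one-way ANOVA with Bonferroni post-test.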

Keratinocyte [5] = experiment: Effect on AQP3 mRNA expression levels in non-diabetic young human primary keratinocytes at 1.96 uM after 6 hrs by qPCR analysis; format: functional
Summary of the method: (§2)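 Primary keratinocytes from nondiabetic young and adult and diabetic adult donors; 400 000 cells per sample, 6 h exposure at 1.96 or 9.81 μM. RNA extracted and read on a high-throughput qPCR chip. Results are fold change versus 0.1% DMSO solvent control from 5−7 independent experiments over two donors per group, SD, one-way ANOVA with Bonferroni post-test.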

[6] = Effect on wound healing activity in diabetic adult human primary keratinocytes assessed as upregulation of RANTES protein levels at 1.96 uM after 24 hrs by bead-based suspension array analysis; format: functional; settings: Keratinocyte
Keratinocyte [7] = experiment: Effect on antiinflammatory related gene expression in diabetic adult human primary keratinocytes assessed as NFKBIA mRNA levels at 1.96 uM after 6 hrs by qPCR analysis; format: functional; summary of the method: as §2
Keratinocyte [8] = experiment: Effect on growth factor related gene expression in non-diabetic young human primary keratinocytes assessed as GDF15 mRNA levels at 9.81 uM after 6 hrs by qPCR analysis; format: functional; summary of the method: as §1
Fibroblast [9] = experiment: Effect on pro-inflammatory related gene expression in non-diabetic adult human primary fibroblasts assessed as IL1R1 mRNA levels at 9.81 uM after 6 hrs by qPCR analysis; format: functional
[10] = Upregulation of wound healing activity related soluble ICAM1 protein levels in non-diabetic adult human primary keratinocytes at 1.96 uM after 24 hrs by bead-based suspension array analysis; format: functional; settings: Keratinocyte
Keratinocyte [11] = experiment: Effect on ECM related gene expression in non-diabetic adult human primary keratinocytes assessed as FBN1 mRNA levels at 9.81 uM after 6 hrs by qPCR analysis; format: functional; summary of the method: as §2
Fibroblast [12] = experiment: Effect on transcription factor related gene expression in non-diabetic adult human primary fibroblasts assessed as JUN mRNA levels at 1.96 uM after 6 hrs by qPCR analysis; format: functional
Keratinocyte [13] = experiment: Effect on growth factor related gene expression in non-diabetic adult human primary keratinocytes assessed as GDF15 mRNA levels at 1.96 uM after 6 hrs by qPCR analysis; format: functional; summary of the method: as §1
Keratinocyte [14] = experiment: Effect on AQP3 mRNA expression levels in diabetic adult human primary keratinocytes at 9.81 uM after 6 hrs by qPCR analysis; format: functional; summary of the method: as §2
Fibroblast [15] = experiment: Effect on antiinflammatory related gene expression in diabetic adult human primary fibroblasts assessed as NFKBIA mRNA levels at 1.96 uM after 6 hrs by qPCR analysis; format: functional
Summary of the method: (§3)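 Primary dermal fibroblasts from one nondiabetic young, one nondiabetic adult and one diabetic adult donor; 320 000 cells per sample, 6 h at 1.96 or 9.81 μM. RNA measured on a high-throughput qPCR chip. Fold change versus 0.1% DMSO control, four independent experiments, SD, one-way ANOVA with Bonferroni post-test.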

Fibroblast [16] = experiment: Effect on growth factors related gene expression in diabetic adult human primary fibroblasts assessed as FGF2 mRNA levels at 1.96 uM after 6 hrs by qPCR analysis; format: functional
Summary of the method: (§4)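 Primary human dermal fibroblasts (young or adult nondiabetic, adult diabetic donor) were treated for 6 h against a 0.1% DMSO solvent control. RNA from 320 000 cells per sample was measured by Fluidigm Biomark high-throughput qPCR. Values are fold change relative to solvent control, from four independent experiments, with SD. One-way ANOVA with Bonferroni post-test was applied.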

Keratinocyte [17] = experiment: Effect on cellular connection related gene expression in non-diabetic adult human primary keratinocytes assessed as GJB2 mRNA levels at 9.81 uM after 6 hrs by qPCR analysis; format: functional
Fibroblast [18] = experiment: Effect on transcription factor related gene expression in diabetic adult human primary fibroblasts assessed as JUN mRNA levels at 9.81 uM after 6 hrs by qPCR analysis; format: functional
[19] = target: Transforming protein RhoA (Homo sapiens) (UniProt P61586); experiment: Activation of RhoA in human diabetic primary keratinocytes at 10 nM after 3 hrs by immunoblot method
Transforming protein RhoA (Homo sapiens), sequence (P61586 whole entry): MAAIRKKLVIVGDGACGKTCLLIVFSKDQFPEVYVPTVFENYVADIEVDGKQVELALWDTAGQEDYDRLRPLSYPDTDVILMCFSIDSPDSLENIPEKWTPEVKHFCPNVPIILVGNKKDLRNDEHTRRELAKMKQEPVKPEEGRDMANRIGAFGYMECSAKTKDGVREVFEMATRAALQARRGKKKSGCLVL
Summary of the method: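 Keratinocytes from a diabetic adult donor; incubation 3 h for RhoA, 20 min for Cdc42 and Rac1. Lysates made in glycerol/Tris pH 7.4/NaCl/NP-40/MgCl2/PMSF buffer, spun at 4 °C. Active GTP-bound form pulled down on glutathione-sepharose with GST-Rhotekin (RhoA) or GST-PAK (Cdc42, Rac1) for 1 h at 4 °C. Total and pulled-down protein read by immunoblot with ECL; n = 3.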

Fibroblast [20] = experiment: Effect on growth factors related gene expression in non-diabetic adult human primary fibroblasts assessed as FGF2 mRNA levels at 9.81 uM after 6 hrs by qPCR analysis; format: functional; summary of the method: as §4
Fibroblast [21] = experiment: Effect on chemokines related gene expression in non-diabetic young human primary fibroblasts assessed as CCL2 mRNA levels at 1.96 uM after 6 hrs by qPCR analysis; format: functional
[22] = Effect on wound healing activity in diabetic adult human primary fibroblasts assessed as upregulation of soluble ICAM1 protein levels at 1.96 uM after 24 hrs by bead-based suspension array analysis; format: functional; settings: Fibroblast
Keratinocyte [23] = experiment: Effect on pro-inflammatory related gene expression in non-diabetic young human primary keratinocytes assessed as IL1B mRNA levels at 9.81 uM after 6 hrs by qPCR analysis; format: functional
Keratinocyte [24] = experiment: Effect on pro-inflammatory related gene expression in non-diabetic adult human primary keratinocytes assessed as PTGS2 mRNA levels at 9.81 uM after 6 hrs by qPCR analysis; format: functional
Fibroblast [25] = experiment: Effect on adhesion molecules related gene expression in diabetic adult human primary fibroblasts assessed as ICAM1 mRNA levels at 1.96 uM after 6 hrs by qPCR analysis; format: functional
Summary of the method: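 Dermal fibroblasts from nondiabetic adult and diabetic adult donors, exposed for 6 h at 1.96 or 9.81 μM. ICAM-1 and VCAM-1 mRNA measured by standard qRT-PCR, n = 3. Fold change versus 0.1% DMSO control, SD, one-way ANOVA with Bonferroni post-test.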

Fibroblast [26] = experiment: Effect on antiinflammatory related gene expression in non-diabetic adult human primary fibroblasts assessed as SOCS3 mRNA levels at 9.81 uM after 6 hrs by qPCR analysis; format: functional; summary of the method: as §3
Fibroblast [27] = experiment: Effect on MMP1 mRNA expression levels in non-diabetic young human primary fibroblasts at 9.81 uM after 6 hrs by qPCR analysis; format: functional; summary of the method: as §3

Q: What does the source list for `C=C(C)[C@@H]1CC[C@]2(CO)CC[C@]3(C)[C@H](CC[C@@H]4[C@@]5(C)CC[C@H](O)C(C)(C)[C@@H]5CC[C@]43C)[C@@H]12` [BETULIN]?
A: fold change (FC) (Keratinocyte [1]): 6.1; fold change (FC) (Fibroblast [2]): 1.6; fold change (FC) (Fibroblast [3]): 10.9; fold change (FC) (Keratinocyte [4]): 1.6; fold change (FC) (Keratinocyte [5]): 0.9; Activity [6]: Active; fold change (FC) (Keratinocyte [7]): 1.2; fold change (FC) (Keratinocyte [8]): 1.1; fold change (FC) (Fibroblast [9]): 4.9; Activity [10]: Active; fold change (FC) (Keratinocyte [11]): 0.7; fold change (FC) (Fibroblast [12]): 1.9; fold change (FC) (Keratinocyte [13]): 1; fold change (FC) (Keratinocyte [14]): 0.8; fold change (FC) (Fibroblast [15]): 3.1; fold change (FC) (Fibroblast [16]): 2; fold change (FC) (Keratinocyte [17]): 0.8; fold change (FC) (Fibroblast [18]): 1.2; Activity [19]: Active; fold change (FC) (Fibroblast [20]): 3.4; fold change (FC) (Fibroblast [21]): 4.3; Activity [22]: Active; fold change (FC) (Keratinocyte [23]): 0.9; fold change (FC) (Keratinocyte [24]): 1.3; fold change (FC) (Fibroblast [25]): 6.3; fold change (FC) (Fibroblast [26]): 24.6; fold change (FC) (Fibroblast [27]): 1
